# Data from PubChem BioAssay AID504382 (The Scripps Research Institute Molecular Screening Center, 2011).
# Hit rate of the full screen: of about 2,500 compounds, about 460 (18%) were called active.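 How the source made its calls: active means mean activation above a cutoff of low control average plus 3 SD from the earlier screen (cut at about 12% in these data); inactive means the rest.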 Only a sample is shown.
# Assay: IANBD-channel fluorescence artefacts in buffer – biochemical, artefact control for cardiac RTF calcium sensitizer project, confirmation (AID 504382)
# Settings: IANBD fluorescence interference counterscreen, EC20 Ca2+, at 7.2 µM, active compounds read high, scaled: EC20 calcium 0, EC100 calcium 100
# Outline: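 Doses – one dose of 7.2 µM, 0.7% DMSO · Buffer or medium – MOPS/KCl/MgCl2/EGTA/NTA/DTT buffer, pH 7.2 · Probe or stimulus – Ca2+ fixed at EC20, 0.472 mM · Measured by – fluorescence intensity, excitation 480 nm, emission 540 nm · Read-out – fluorescence interference versus control range · Timing – 15 min compound exposure at 25 °C · Replication – triplicate wells per compound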
row,SMILES,fluorescence artifact activation
1,CCN(CC)Cc1c(O)ccc2c1O/C(=C\C=C\c1ccccc1)C2=O,0.87% (inactive)
2,S=C(Nc1ccc(N2CCOCC2)cc1)Nc1ccc2nc(-c3ccco3)c(-c3ccco3)nc2c1,8.46% (inactive)
3,Cc1ccccc1OCCC(=O)Nc1cc(S(=O)(=O)N2CCCCC2)ccc1N1CCN(C)CC1,4.83% (inactive)
4,c1ccc(Cn2c(-c3ccccc3)nc3nc4ccccc4nc32)cc1,6.17% (inactive)
5,CCC(C)(C)n1nnnc1C(c1ccc(C)cc1)N1CCN(C(=O)c2ccco2)CC1 (centres undefined),0.17% (inactive)
6,Cc1cc(C)c(OCCOCCN2CCNCC2)c(C)c1,0.06% (inactive)
7,O=C(CN1C(=O)NC2(CCCCC2)C1=O)Nc1ccccc1Cl,0.05% (inactive)
8,COc1ccc(NC(=O)CC2C(=O)N(Cc3ccco3)C(=S)N2C(C)C)cc1 (centres undefined),23.2% (active)
9,COc1ccc(C2OC34CCCCC3C(C#N)(C#N)C2(C#N)C(=N)O4)cc1 (centres undefined),0.16% (inactive)
10,Cn1cccc1/C=C1\SC(=S)N(CC(=O)O)C1=O,3.44% (inactive)
11,CCN1CCN(C2=CC3=CC(=C(C#N)C#N)CCC3CC2)CC1 (centres undefined),0.47% (inactive)
12,CCOc1ccc(CCNC(=O)c2ccc(CNS(=O)(=O)c3ccccc3)cc2)cc1OCC,0.06% (inactive)
13,CCOc1ccc(-c2ncncc2-c2ccccc2OC)c(O)c1,0.08% (inactive)
14,O=C(NC1CCCCC1)c1cccc2c1C(=O)c1ccc(N3CCCC3)cc1S2(=O)=O,23.8% (active)
15,C/C(Cn1cnc([N+](=O)[O-])n1)=N\NC(=O)c1cccc(F)c1,0.05% (inactive)
16,CCN(CC)c1ccc(/C=C2/SC(=O)N(C(C)C)C2=O)o1,8.25% (inactive)
17,CCCCCCSc1ccc([C@@H]2[C@H]3C(=O)N(CC)C(=O)[C@H]3[C@]3(C(=O)OC)CCCCN23)cc1OC,-0.04% (inactive)
18,COc1cccc(CNC(=O)CCC(=O)N2CC(C)Oc3ccccc32)c1OC (centres undefined),0.11% (inactive)
19,COc1cccc(CN2CCNC(=O)C2CC(=O)N(C)Cc2cnccn2)c1OC (centres undefined),0.09% (inactive)
20,CCSC1=NSC2=NC(=O)/C(=C\c3coc4ccccc4c3=O)C(=N)N12,24.5% (active)
21,Cc1ccc(S(=O)(=O)c2cccc(S(=O)(=O)N3CCOCC3)c2)cc1S(=O)(=O)N1CCOCC1,6.87% (inactive)
22,COc1ccccc1N1C(=O)c2cccc3c(N(C)CCO)ccc(c23)C1=O,0.41% (inactive)
23,N#C/C(=C(/O)COC(=O)c1ccccc1O)c1nc2ccccc2s1,0.47% (inactive)
24,Cc1nc([N+](=O)[O-])c(Br)n1CC(=O)c1ccc2ccccc2c1,0.15% (inactive)

row,SMILES,fluorescence artifact activation
1,COc1cc(/C=C(\C#N)c2nc3ccccc3o2)ccc1O,0.62% (inactive)
2,N#CC1CC(c2ccc([N+](=O)[O-])cc2)=NN1c1ccc([N+](=O)[O-])cc1 (centres undefined),0.52% (inactive)
3,NC(=O)c1c(NC(=O)C2COc3ccccc3O2)sc2c1CCN(Cc1ccccc1)C2 (centres undefined),0.08% (inactive)
4,CCN1CC=C2C(C1)C(c1ccc(Cl)s1)C(C#N)=C(N)C2(C#N)C#N (centres undefined),2.16% (inactive)
5,Cc1ccc(C)c(N2CCN(C(=O)c3cc4ccccn4n3)CC2)c1,4.58% (inactive)
6,c1ccc(CCC2=NCCn3cccc32)cc1,4.53% (inactive)
7,O=C1NC(=NCc2ccccc2)S/C1=C\c1ccccc1,14.6% (active)
8,N#Cc1c(NC(=O)C2CC=CCC2C(=O)O)sc2c1CCCCCC2 (centres undefined),0.67% (inactive)
9,COc1ccccc1C1=NOC(Cn2c(=O)c3c(ncn3C)n(C)c2=O)C1 (centres undefined),0.23% (inactive)
10,Cc1nn(-c2ccccc2)c(Cl)c1C(=O)NC1CCCCC1,4.56% (inactive)
11,CS(=O)(=O)N(CC(=O)O)Cc1cccc(CN(CC(=O)O)S(C)(=O)=O)c1,0.86% (inactive)
12,CCC1(c2ccccc2)NC(=O)N(CC(=O)Nc2ccc(OC)nc2)C1=O (centres undefined),-0.05% (inactive)
13,O=C(/C=C/c1ccccc1)N/C(=C/c1ccccc1)C(=O)NCCCO,0.08% (inactive)
14,CCOc1ccc(Nc2nc(N)c([N+](=O)[O-])c(NCc3ccccc3)n2)cc1,0.09% (inactive)
15,Cc1cc(C(=O)COc2cccc3cccnc23)c(C)n1C,21.4% (active)
16,O=C(O)c1cc(-c2ccc(/C=C3/SC(=S)N(Cc4ccccc4)C3=O)o2)ccc1Cl,0.02% (inactive)
17,O=C(NCc1ccco1)c1cc(-c2cccc(Cl)c2)on1,0.3% (inactive)
18,O=C(Nc1cnn(Cc2c(Cl)cccc2Cl)c1)C(c1ccccc1)c1ccccc1,-0.07% (inactive)
19,N#Cc1cc(C(=O)c2cc(F)ccc2O)cn(-c2nccs2)c1=O,0.01% (inactive)
20,CC(=O)c1ccc(S(=O)(=O)Nc2ccc(C(=O)N3CCC3)cc2)cc1,0.27% (inactive)
21,CC(=O)n1cc(CO)c2ccccc21,95.5% (active)
22,Cc1ccc(Cn2c(O)c(N=NC(=S)Nc3ccccc3F)c3cc(S(=O)(=O)N4CCOCC4)ccc32)cc1,5.72% (inactive)
23,Cc1ccc(-n2c(C)cc(C(=O)COC(=O)c3ccc[nH]c3=O)c2C)cc1,-0.02% (inactive)
24,CCN1CCc2c(sc(NC(=O)c3ccc(S(=O)(=O)N(C)c4ccccc4)cc3)c2C(=O)NC)C1,0.31% (inactive)

row,SMILES,fluorescence artifact activation
1,Cn1c(=O)cc(SCC(=O)NCC2COc3ccccc3O2)c2ccccc21 (centres undefined),0.03% (inactive)
2,CCN1C(=O)c2cccc3c(N)ccc(c23)C1=O,0.02% (inactive)
3,O=C(Nc1ccc(Cl)c(Cl)c1)Nc1ccc([N+](=O)[O-])cn1,8.85% (inactive)
4,CC(C)CN1CCC(C(=O)N2CCN(c3ccccc3F)CC2)CC1,-0.02% (inactive)
5,CC1(C)CC(CC(=O)Nc2nccs2)(c2ccccc2)CCO1 (centres undefined),239% (active)
6,CCN1/C(=C/c2ccc3cc(C)ccc3[n+]2CC)Sc2ccccc21,15.3% (active)
7,O=C(CSc1nnc(-c2ccco2)o1)NC1CCCCC1,-0.05% (inactive)
8,COCCN1C(=O)/C(=C/c2ccc(N3CCCC3)cc2)SC1=S,0.34% (inactive)
9,CCc1ccccc1NC(=O)COc1ccc2c(=O)c(Oc3cc(C)ccc3C)coc2c1,664% (active)
10,COc1ccc(CNC(=O)c2cc3c(s2)CS(=O)C3)cc1 (centres undefined),0.1% (inactive)
11,CN(CC(=O)Nc1ccccc1Cl)C(=O)c1cc(=O)[nH]c2ccccc12,17.4% (active)
12,O=C(COC(=O)/C=C/c1ccc(Cl)cc1)NCCN1C(=O)CSC1=O,-0.09% (inactive)
13,COc1cc(C2C3CN(C)CC=C3C(C#N)=C(N)C2(C#N)C#N)ccc1OC(C)C (centres undefined),16.8% (active)
14,COc1cccc(/C=N/c2nc3ccccc3[nH]2)c1O,0.01% (inactive)
15,COc1ccc(C)cc1NC(=O)C12CCC(C)(C(=O)O1)C2(C)C (centres undefined),6.57% (inactive)
16,COc1ccc(CCNC(=O)COC(=O)c2cc(=O)[nH]c3ccccc23)cc1,15.4% (active)
17,Clc1ccc(-n2cc(-c3ccc(Br)cc3)[n+]3c2CCCCC3)cc1,-0.05% (inactive)
18,CCN1C(=O)/C(=C/C=C2/CCCN2C)OC1=S,0.08% (inactive)
19,O=C(NCc1cccc(F)c1)c1cccc2c1C(=O)c1ccc(N3CCC(Cc4ccccc4)CC3)cc1S2(=O)=O,3.97% (inactive)
20,C[C@H]1CN([C@@H](C)CO)C(=O)Cc2cc(NC(=O)CCC(F)(F)F)ccc2O[C@H]1CN(C)S(C)(=O)=O,0.55% (inactive)
21,CN(C)c1ccc(/C=C/C(=O)c2c(O)c3ccccc3oc2=O)cc1,1.4% (inactive)
22,C=CCOc1ccccc1CNc1cccc(F)c1,1.22% (inactive)
23,CCOC(=O)C(C(=O)Nc1cccc(C)n1)C1CCCCC1 (centres undefined),-0.06% (inactive)
24,CCCOc1ccc(C2C(C(=O)c3ccc(C)o3)=C(O)C(=O)N2CCCn2ccnc2)cc1 (centres undefined),20.7% (active)

row,SMILES,fluorescence artifact activation
1,CN(C)c1ccc(/C=C/C(=O)c2cc(Cl)ccc2O)cc1,0.19% (inactive)
2,CCOC(=O)[C@H]1[C@H]2COc3ccccc3[C@@H]2N2C(=O)CN(Cc3ccc(C)cc3)C(=O)[C@@]12C,0.38% (inactive)
3,O=C1S/C(=C\c2ccc(N3CCOCC3)o2)C(=O)N1Cc1c(F)cccc1Cl,226% (active)
4,CCCN1C(=O)c2cccc3c(N4CCCCC4)ccc(c23)C1=O,0.47% (inactive)
5,CCOC(=O)CC1=NS(=O)(=O)c2ccccc2N1,2.81% (inactive)
6,Cc1cc2nc3c(=O)[nH]c(=O)[nH]c3nc2c([N+](=O)[O-])c1N,0.02% (inactive)
7,COc1cccc2c1C(=O)c1c(O)c3c(c(O)c1C2=O)CC(O)(C(C)=O)CC3OC1CC(N(C)C)C(O)C(C)O1 (centres undefined),0% (inactive)
8,O=C(CSCc1ccco1)NC1CCCC1,5.75% (inactive)
9,CCC(C)(C)NC(=O)C(c1ccc(F)cc1)N(Cc1ccco1)C(=O)c1cnccn1 (centres undefined),18.7% (active)
10,CC1CC(C)CN(CCOCCSc2ccccc2)C1 (centres undefined),28.4% (active)
11,COc1ccc(C(=O)c2sc3nc(C)cc(-c4cccs4)c3c2N)cc1,6.39% (inactive)
12,CC(=O)Nc1cccc(NC(=O)CSc2nnc(Cc3cccn3C)n2CCc2ccccc2)c1,2.41% (inactive)
13,CC(Oc1ccc(F)cc1)C(=O)Nc1sc2c(c1C(=O)NCc1cccnc1)CCCC2 (centres undefined),9.94% (inactive)
14,O=C(NCc1cccc(C(F)(F)F)c1)c1cccc2c1C(=O)c1ccc(N3CCC(Cc4ccccc4)CC3)cc1S2(=O)=O,0.26% (inactive)
15,CC1(C)C([N+](=O)[O-])C(c2ccc(F)cc2)NC(c2ccc(F)cc2)C1[N+](=O)[O-] (centres undefined),-0.04% (inactive)
16,CN(C)C=NC(=O)c1cc(C(=O)c2ccccc2Cl)c[nH]1,0.08% (inactive)
17,O=C1CC(/C=C/c2ccco2)=Nc2ccccc2N1,0.39% (inactive)
18,CCC(C)n1ncn(-c2ccc(N3CCN(c4ccc(OCC5COC(Cn6cncn6)(c6ccc(Cl)cc6Cl)O5)cc4)CC3)cc2)c1=O (centres undefined),121% (active)
19,CN(C)c1ccc(/C=C2\SC(N3CCCCC3)=NC2=O)cc1,193% (active)
20,COC(=O)c1ccc(Oc2c(F)c(F)nc(N3CCOCC3)c2F)cc1,-0.07% (inactive)
21,CCc1ccc(NC(=O)C2CCN(S(=O)(=O)c3ccc4[nH]c(=O)ccc4c3)CC2)cc1,0.08% (inactive)
22,O=C(OCCN1C(=O)c2cccc3c(N4CCOCC4)ccc(c23)C1=O)c1ccc(Cl)cc1Cl,8.85% (inactive)
